ChEMBL document CHEMBL1147467, “Design and synthesis of oxadiazolidinediones as inhibitors of plasminogen activator inhibitor-1” (Bioorg Med Chem Lett, 2004)

Molecular target: T1, Plasminogen activator inhibitor 1 (Homo sapiens, UniProt P05121)
Test: In vitro inhibition of plasminogen activator inhibitor-1 at concentration 25 um
Target sequence in this assay (P05121 whole entry, looked up): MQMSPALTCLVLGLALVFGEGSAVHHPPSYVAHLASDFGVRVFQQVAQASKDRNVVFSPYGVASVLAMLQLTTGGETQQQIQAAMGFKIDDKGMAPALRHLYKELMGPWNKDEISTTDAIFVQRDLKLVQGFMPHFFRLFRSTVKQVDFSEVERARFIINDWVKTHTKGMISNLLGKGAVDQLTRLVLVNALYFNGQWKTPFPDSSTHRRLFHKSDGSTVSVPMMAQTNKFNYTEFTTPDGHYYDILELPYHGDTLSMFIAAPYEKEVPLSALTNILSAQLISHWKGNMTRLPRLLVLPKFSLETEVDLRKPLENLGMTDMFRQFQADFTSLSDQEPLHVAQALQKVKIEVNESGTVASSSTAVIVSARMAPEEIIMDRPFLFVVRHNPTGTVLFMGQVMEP

| inhibition | Structure (SMILES) |
| --- | --- |
| 37% | C/C(=C\Cn1oc(=O)[nH]c1=O)c1cccc(OCc2cccc(C)c2)c1 |
| 24% | C/C(=C\Cn1oc(=O)[nH]c1=O)c1cccc(OCc2ccccc2)c1 |

Molecular target: T1, Plasminogen activator inhibitor 1
Test: In vitro concentration required for inhibition of tissue type plasminogen activator by plasminogen activator inhibitor-1 at concentration 25 um
Outline: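 Recombinant human PAI-1 (140 nM) preincubated 1 h at room temperature with compound (1-100 µM final, ≤0.2% DMSO) in pH 6.6 buffer. Recombinant human tPA (70 nM; PAI-1:tPA 2:1) then added for 30 min, followed by the chromogenic tPA substrate Spectrozyme-tPA, with A405 read at 0 and 60 min.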
Target sequence in this assay (P05121 whole entry): as the sequence (P05121 whole entry, looked up) above

| Structure (SMILES) | IC50 |
| --- | --- |
| C/C(=C\Cn1oc(=O)[nH]c1=O)c1cccc(OCc2cc(C(F)(F)F)cc(C(F)(F)F)c2)c1 | 9.4 µM |
| COc1cc(/C=C/Cn2oc(=O)[nH]c2=O)ccc1OCc1ccc(Cl)c(Cl)c1 | 3.22 µM |
| C/C(=C\Cn1oc(=O)[nH]c1=O)c1cccc(OCc2ccccc2-c2ccccc2)c1 | 2.3 µM |
| O=c1[nH]c(=O)n(C/C=C/c2cc(OCc3ccc(Cl)cc3)cc(OCc3ccc(Cl)cc3)c2)o1 | 2.1 µM |
| C/C(=C\Cn1oc(=O)[nH]c1=O)c1cccc(COc2cc(C(F)(F)F)cc(C(F)(F)F)c2)c1 | 5.29 µM |
| O=c1[nH]c(=O)n(C/C=C/c2cc(OCc3ccc(Cl)c(Cl)c3)ccc2Cl)o1 | 3.8 µM |
| O=c1[nH]c(=O)n(C/C=C/c2cc(OCc3ccc(C(F)(F)F)cc3)cc(OCc3ccc(C(F)(F)F)cc3)c2)o1 | 2.5 µM |
| C/C(=C/Cn1oc(=O)[nH]c1=O)c1cccc(COc2cc(C(F)(F)F)cc(C(F)(F)F)c2)c1 | 7.2 µM |
| C/C(=C\Cn1oc(=O)[nH]c1=O)c1cccc(OCc2ccccn2)c1 | 24 µM |

Molecular target: T1, Plasminogen activator inhibitor 1
Test: Inhibitory activity against plasminogen activator inhibitor-1

| IC50 | Structure (SMILES) |
| --- | --- |
| 5.8 µM | CC(/C=C/c1ccc(OCc2cccc(C(F)(F)F)c2)cc1)n1oc(=O)[nH]c1=O (centres undefined) |
| 2.2 µM | CCCCC(CCn1oc(=O)[nH]c1=O)c1cccc(Oc2cccc(C)c2)c1 (centres undefined) |
| 1.9 µM | CCCC/C(=C\Cn1oc(=O)[nH]c1=O)c1cccc(Oc2cc(Cl)cc(Cl)c2)c1 |
| 0.68 µM | O=c1[nH]c(=O)n(C(CCc2ccc(OCc3cccc(Cl)c3)cc2)c2ccccc2)o1 (centres undefined) |
| 14.9 µM | O=c1[nH]c(=O)n(C/C=C/c2ccc(OCc3cc(C(F)(F)F)cc(C(F)(F)F)c3)cc2)o1 |
| 9 µM | CC/C(=C\Cn1oc(=O)[nH]c1=O)c1ccc(OCc2cc(C(F)(F)F)cc(C(F)(F)F)c2)cc1 |
| 6.1 µM | CC(/C=C/c1ccc(OCc2ccc(Cl)c(Cl)c2)cc1)n1oc(=O)[nH]c1=O (centres undefined) |
| 0.39 µM | O=c1[nH]c(=O)n(C(CCc2ccc(OCc3cc(C(F)(F)F)cc(C(F)(F)F)c3)cc2)c2ccccc2)o1 (centres undefined) |
